Data on two compounds can be found in PMC4778717 (ChemMedChem, 2015).

pIC50: −log10 of the molar value. In brackets after ≈: the same amount, converted by molar mass. Read-outs that look alike come from different tables or passages of the source.

The test system of one experiment is S. aureus K2361 (NorA++). Nature of the experiment: Bacteriostatic effect. The format is cell-based. The settings on record: Staphylococcus aureus, read-out: Bacteriostatic effect, MIC, NorA++ K2361.
For experiment [1], the target named is T1, EcSecA (Escherichia coli, UniProt P10408). Put plainly: Ion-channel activity of SecA-liposomes in oocytes, EcSecA. The format is biochemical, E. coli. Put shortly:
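SecA reconstituted with liposomes, plus proOmpA, 2 mM ATP, 1 mM Mg(OAc)2 and varied test compound concentrations, was injected into Xenopus laevis oocytes (120 ng liposomes, 120 ng SecA, 14 ng proOmpA per 50 nl). Oocytes were held 3 hr at 23 C, then current was recorded by voltage clamp for 1 min. Net channel current came from inward and outward currents.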

The next experiment relates to S. aureus N315. Nature of the experiment: Bacteriostatic effect. Type of experiment: cell-based. Particulars: Staphylococcus aureus, N315, 16 h, read-out: Bacteriostatic effect, MIC, S. aureus N315.
Experiment [2] has as its system S. aureus Mu50. Put plainly: Bactericidal effect. The format is cell-based. Particulars: at 50 μM, 2 hr treatment. Put shortly:
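S. aureus Mu50 cells in log phase (OD600 ≈ 0.5) were mixed with a range of test compound concentrations and shaken at 1,000 rpm at 37 °C for 2 hr. Cultures were serially diluted in LB broth, plated on LB agar and incubated at 37 °C overnight. Colony-forming units were counted, and the bactericidal effect was taken as the reduction in CFU.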

For the next experiment, the system named is S. aureus 6538. Put plainly: Bacteriostatic effect. The format is cell-based.
In another experiment the test system is S. aureus K2068 (MepA++). Nature of the experiment: Bacteriostatic effect. The format is cell-based. Particulars: Staphylococcus aureus, read-out: Bacteriostatic effect, MIC, MepA++ K2068.
For a further experiment, the target named is T2, SaSecA1 (Staphylococcus aureus, UniProt O06446).
T2 sequence (O06446 1-843): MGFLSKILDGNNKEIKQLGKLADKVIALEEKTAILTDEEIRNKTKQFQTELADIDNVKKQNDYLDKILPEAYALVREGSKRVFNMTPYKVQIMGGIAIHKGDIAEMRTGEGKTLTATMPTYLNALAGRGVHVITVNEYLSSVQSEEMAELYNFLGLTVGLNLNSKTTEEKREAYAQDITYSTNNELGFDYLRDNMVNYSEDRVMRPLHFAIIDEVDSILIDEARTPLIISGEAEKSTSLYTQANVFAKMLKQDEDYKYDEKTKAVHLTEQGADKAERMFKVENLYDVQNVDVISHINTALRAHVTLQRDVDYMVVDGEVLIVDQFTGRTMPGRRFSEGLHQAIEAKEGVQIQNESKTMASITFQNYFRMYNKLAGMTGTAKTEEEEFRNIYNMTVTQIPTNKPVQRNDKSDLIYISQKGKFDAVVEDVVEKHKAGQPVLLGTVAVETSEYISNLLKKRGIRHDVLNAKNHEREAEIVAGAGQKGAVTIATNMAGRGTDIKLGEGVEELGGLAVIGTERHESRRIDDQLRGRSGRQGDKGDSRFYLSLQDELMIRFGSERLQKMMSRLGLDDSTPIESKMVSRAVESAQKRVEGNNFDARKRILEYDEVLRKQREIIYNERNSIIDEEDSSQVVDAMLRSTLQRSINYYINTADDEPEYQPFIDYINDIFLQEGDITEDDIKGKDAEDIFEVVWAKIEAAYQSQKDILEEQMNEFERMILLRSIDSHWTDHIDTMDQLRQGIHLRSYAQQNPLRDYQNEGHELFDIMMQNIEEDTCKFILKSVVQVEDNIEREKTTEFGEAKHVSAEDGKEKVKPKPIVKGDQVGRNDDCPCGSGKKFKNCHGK
Nature of the experiment: Ion-channel activity of SecA-liposomes in oocytes, SaSecA1. The format is biochemical.

A further experiment has as its system E. coli NR698. Put plainly: Bacteriostatic effect. Type of experiment: cell-based. Particulars: Escherichia coli, NR698, 24 h, read-out: MIC, E. coli NR698.
In another experiment the test system is B. subtilis 168. Nature of the experiment: Bacteriostatic effect. The format is cell-based. The settings on record: Bacillus subtilis, 168, 16 h, read-out: Bacteriostatic effect, MIC, B. subtilis 168.
A further experiment has as its system S. aureus K2908 (MepA−). Nature of the experiment: Bacteriostatic effect. The format is cell-based. Particulars: Staphylococcus aureus, read-out: Bacteriostatic effect, MIC, MepA− K2908.
For a further experiment, the system named is S. aureus Newman. Nature of the experiment: Bacteriostatic effect. The format is cell-based. Particulars: Staphylococcus aureus, 16 h, read-out: Bacteriostatic effect, MIC, S. aureus Newman.
A further experiment concerns S. aureus K1758 (NorA−). Put plainly: Bacteriostatic effect. Type of experiment: cell-based. Particulars: Staphylococcus aureus, read-out: Bacteriostatic effect, MIC, NorA− K1758.
In experiment [3] the target is T1, EcSecA. Nature of the experiment: In vitro translocation activity with SecA-liposomes. The format is biochemical, E. coli. The settings on record: reconstituted SecA-only liposomes, proOmpA, immunoblots. Put shortly: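 Reconstituted SecA-only liposomes (stored at −80 °C, frozen-thawed once), E. coli SecA and proOmpA added separately to translocation buffer before the reaction, with 12 μg liposomes per reaction and varied SecA amounts. Test compound at various concentrations; reaction at 37 °C for 45 min. proOmpA translocation efficiency read by immunoblot.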
(In general: Immunoblotting shows a protein as a band on a membrane.)

Experiment [4] deals with T1, EcSecA. Put plainly: Intrinsic ATPase activity of full EcSecA. Type of experiment: biochemical, E. coli.
The next experiment relates to S. aureus Mu3. Nature of the experiment: Bacteriostatic effect. The format is cell-based. Particulars: Staphylococcus aureus, MU3, 16 h, read-out: Bacteriostatic effect, MIC, S. aureus Mu3.
For experiment [5], the system named is S. aureus Mu50. Nature of the experiment: Bacteriostatic effect. The settings on record: for Fold more effective than vancomycin (MIC): S. aureus Mu50, vs vancomycin 8 μg/ml; for MIC: Staphylococcus aureus. The format is cell-based.
The target in another experiment is BaSecA1 (Bacillus anthracis, UniProt Q81X26). Put plainly: biochemical. Details: species or system B. anthracis.
Chain of BaSecA1 (Q81X26 whole entry, looked up): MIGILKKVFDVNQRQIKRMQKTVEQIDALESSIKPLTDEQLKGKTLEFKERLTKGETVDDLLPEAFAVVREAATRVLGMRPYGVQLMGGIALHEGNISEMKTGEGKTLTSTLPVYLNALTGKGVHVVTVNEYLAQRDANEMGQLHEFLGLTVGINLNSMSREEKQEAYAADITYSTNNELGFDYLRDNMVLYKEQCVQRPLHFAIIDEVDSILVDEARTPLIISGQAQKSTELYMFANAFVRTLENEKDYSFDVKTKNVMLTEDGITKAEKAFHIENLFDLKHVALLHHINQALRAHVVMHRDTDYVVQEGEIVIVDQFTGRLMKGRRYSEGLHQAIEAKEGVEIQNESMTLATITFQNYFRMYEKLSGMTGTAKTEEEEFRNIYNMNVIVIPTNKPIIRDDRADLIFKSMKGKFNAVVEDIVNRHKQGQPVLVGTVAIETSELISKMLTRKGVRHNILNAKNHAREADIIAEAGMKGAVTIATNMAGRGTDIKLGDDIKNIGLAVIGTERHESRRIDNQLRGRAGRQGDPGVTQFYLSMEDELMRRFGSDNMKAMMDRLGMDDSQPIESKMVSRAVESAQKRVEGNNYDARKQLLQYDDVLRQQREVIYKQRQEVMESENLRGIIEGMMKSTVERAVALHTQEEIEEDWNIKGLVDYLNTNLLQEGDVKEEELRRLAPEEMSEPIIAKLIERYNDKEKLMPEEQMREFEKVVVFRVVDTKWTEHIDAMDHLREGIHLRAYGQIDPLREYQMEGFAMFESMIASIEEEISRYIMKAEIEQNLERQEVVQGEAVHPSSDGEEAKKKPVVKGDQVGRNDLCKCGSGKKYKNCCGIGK
The target in a further experiment is SpSecA (Streptococcus pyogenes, UniProt Q99Y96). Nature of the experiment: Ion-channel activity of SecA-liposomes in oocytes, SpSecA. The format is biochemical.
Chain of SpSecA (Q99Y96 whole entry): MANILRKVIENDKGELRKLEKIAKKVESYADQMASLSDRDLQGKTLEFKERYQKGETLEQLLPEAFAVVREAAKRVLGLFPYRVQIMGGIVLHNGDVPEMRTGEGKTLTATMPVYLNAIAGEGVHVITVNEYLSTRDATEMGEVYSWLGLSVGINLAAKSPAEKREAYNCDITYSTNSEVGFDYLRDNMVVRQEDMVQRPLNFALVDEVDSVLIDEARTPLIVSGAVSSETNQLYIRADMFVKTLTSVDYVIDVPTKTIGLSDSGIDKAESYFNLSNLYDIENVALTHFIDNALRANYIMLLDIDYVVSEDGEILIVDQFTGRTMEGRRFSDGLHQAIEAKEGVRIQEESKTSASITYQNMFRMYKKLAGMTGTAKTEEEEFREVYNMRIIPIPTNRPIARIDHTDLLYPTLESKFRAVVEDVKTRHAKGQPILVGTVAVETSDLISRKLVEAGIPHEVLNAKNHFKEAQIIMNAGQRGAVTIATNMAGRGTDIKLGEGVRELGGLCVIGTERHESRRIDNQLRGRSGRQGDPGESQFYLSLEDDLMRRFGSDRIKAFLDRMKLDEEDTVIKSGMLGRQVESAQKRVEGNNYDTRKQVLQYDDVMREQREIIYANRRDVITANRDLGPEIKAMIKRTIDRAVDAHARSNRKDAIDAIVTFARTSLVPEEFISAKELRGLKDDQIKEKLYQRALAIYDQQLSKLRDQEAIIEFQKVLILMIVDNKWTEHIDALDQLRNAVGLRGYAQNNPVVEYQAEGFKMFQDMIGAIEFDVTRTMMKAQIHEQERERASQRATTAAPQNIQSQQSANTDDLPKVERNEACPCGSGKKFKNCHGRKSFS
The next experiment addresses EcSecAN68 (Escherichia coli, UniProt P10408). Put plainly: biochemical. Details: species or system E. coli.
The target in a further experiment is BsSecA (Bacillus subtilis, UniProt P28366). Put plainly: Ion-channel activity of SecA-liposomes in oocytes, BsSecA. The format is biochemical. Put shortly:
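Purified SecA was reconstituted into liposomes. After 3 hr at 23 C, ion current was recorded for 1 min by voltage clamp. Net inward/outward current gave channel opening.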

[6] abbreviates: Staphylococcus aureus, 6538, 16 h, read-out: Bacteriostatic effect, MIC, S. aureus 6538.
Where [7] appears, read: Staphylococcus aureus, 6538, 24 h, read-out: MIC, S. aureus 6538.
The mark [8] stands for this setting: MRSA, read-out: MIC, S. aureus Mu50.
[9] abbreviates: MU50, 16 h, read-out: Bacteriostatic effect, MIC, S. aureus Mu50.

T1 sequence (P10408 whole entry): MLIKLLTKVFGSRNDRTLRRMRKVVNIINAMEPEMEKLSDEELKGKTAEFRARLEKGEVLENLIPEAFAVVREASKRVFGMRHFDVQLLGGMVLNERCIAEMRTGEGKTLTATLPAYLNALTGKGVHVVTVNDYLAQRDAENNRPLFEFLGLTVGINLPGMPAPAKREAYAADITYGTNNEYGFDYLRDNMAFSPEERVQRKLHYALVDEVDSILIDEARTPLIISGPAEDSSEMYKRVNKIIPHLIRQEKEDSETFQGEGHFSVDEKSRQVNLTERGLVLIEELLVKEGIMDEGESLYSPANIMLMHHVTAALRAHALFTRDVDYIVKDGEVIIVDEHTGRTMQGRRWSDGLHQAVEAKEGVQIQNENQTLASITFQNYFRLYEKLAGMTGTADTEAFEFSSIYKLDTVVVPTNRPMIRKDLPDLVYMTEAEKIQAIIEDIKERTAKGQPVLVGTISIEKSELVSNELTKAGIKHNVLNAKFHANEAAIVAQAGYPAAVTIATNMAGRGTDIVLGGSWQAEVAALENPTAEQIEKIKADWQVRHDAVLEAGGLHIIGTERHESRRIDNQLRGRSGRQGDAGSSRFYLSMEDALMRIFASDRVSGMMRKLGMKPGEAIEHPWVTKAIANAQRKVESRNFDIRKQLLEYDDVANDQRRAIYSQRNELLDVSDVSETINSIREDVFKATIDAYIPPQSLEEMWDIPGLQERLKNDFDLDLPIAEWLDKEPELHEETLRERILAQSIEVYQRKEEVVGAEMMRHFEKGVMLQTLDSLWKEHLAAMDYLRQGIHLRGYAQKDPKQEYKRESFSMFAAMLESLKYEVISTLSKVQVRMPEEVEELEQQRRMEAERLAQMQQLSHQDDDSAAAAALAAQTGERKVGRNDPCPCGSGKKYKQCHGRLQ
Chain of BsSecA (P28366 whole entry): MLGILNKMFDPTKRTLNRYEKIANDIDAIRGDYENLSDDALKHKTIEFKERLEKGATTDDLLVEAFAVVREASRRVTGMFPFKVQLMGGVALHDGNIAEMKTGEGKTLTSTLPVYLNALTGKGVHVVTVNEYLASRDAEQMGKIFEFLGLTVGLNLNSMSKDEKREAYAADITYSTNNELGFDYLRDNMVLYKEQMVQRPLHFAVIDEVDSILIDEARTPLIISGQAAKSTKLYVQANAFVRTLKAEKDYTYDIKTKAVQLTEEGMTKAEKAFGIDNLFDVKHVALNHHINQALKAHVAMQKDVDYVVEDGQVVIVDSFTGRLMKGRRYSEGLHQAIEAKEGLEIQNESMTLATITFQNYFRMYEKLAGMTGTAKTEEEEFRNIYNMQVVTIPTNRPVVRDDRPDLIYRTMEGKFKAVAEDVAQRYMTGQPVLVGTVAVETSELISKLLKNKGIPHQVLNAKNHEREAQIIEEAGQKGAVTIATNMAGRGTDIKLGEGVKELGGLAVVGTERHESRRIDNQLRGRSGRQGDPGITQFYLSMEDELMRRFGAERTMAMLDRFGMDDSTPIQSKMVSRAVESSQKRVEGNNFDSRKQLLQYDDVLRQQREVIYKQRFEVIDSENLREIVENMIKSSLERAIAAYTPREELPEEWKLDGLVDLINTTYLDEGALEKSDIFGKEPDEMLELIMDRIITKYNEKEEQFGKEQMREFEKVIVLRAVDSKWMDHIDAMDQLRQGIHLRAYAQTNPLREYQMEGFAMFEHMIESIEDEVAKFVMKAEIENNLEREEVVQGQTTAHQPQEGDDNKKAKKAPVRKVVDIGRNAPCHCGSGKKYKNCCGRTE
Chain of EcSecAN68 (P10408 1-610): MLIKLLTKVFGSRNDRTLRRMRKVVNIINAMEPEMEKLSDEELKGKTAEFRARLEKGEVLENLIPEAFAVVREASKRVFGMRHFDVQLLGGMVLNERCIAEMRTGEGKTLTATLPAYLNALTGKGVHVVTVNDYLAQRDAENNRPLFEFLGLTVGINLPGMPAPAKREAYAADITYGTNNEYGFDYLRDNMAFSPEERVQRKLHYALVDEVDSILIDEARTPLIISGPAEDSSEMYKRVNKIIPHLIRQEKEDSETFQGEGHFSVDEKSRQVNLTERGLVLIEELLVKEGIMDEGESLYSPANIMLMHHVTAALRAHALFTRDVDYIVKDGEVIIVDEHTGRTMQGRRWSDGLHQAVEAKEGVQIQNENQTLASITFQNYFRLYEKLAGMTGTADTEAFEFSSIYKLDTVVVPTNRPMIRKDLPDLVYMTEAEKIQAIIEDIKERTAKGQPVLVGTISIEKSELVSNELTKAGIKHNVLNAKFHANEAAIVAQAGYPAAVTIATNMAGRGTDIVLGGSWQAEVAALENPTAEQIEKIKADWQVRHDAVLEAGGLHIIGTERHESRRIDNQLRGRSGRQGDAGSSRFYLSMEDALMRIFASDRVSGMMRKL

In general, MIC refers to the lowest concentration that inhibits growth of the organism. What is called pIC50 is the IC50 on a negative log10 scale, so that one unit is a factor of ten. The low end stands for a large IC50, the high end for a small IC50. As for `CSc1nc(Cl)cc(Sc2nnc(-c3cc(C(F)(F)F)cc(C(F)(F)F)c3)[nH]2)n1` [Compound 7b, 4-((5-(3,5-Bis(trifluoromethyl)phenyl)-4H-1,2,4-triazol-3-yl)thio)-6-chloro-2-(methylthio)pyrimidine], the MIC was 3.1 µM (≈ 1.46 µg/mL) in the experiment with S. aureus K2361 (NorA++); 0.8 µM (≈ 0.377 µg/mL) in the experiment with S. aureus N315; 3.1 µM (≈ 1.46 µg/mL) in the experiment with S. aureus 6538 (setting [6]); 3.1 µM (≈ 1.46 µg/mL) with S. aureus 6538 (setting [7]); 3.1 µM (≈ 1.46 µg/mL) with S. aureus K2068 (MepA++); 4.7 µM (≈ 2.22 µg/mL) with E. coli NR698. Further, the minimal inhibitory concentration (MIC) with B. subtilis 168 was 1.6 µM (≈ 0.755 µg/mL); with S. aureus K2908 (MepA−), 2.1 µM (≈ 0.991 µg/mL); with S. aureus Newman, 1.6 µM (≈ 0.755 µg/mL); in the experiment on S. aureus K1758 (NorA−), 3.1 µM (≈ 1.46 µg/mL); in the experiment with S. aureus Mu3, 3.1 µM (≈ 1.46 µg/mL); in the experiment on S. aureus Mu50 [5] (setting [8]) it was 0.75 µg/mL. Moreover, the MIC with S. aureus Mu50 [5] (setting [9]) came to 1.6 µM. For the same compound, on EcSecA [1] (inhibition kinetics, Figure 4), the “Mode of inhibition, SecA-liposome channel activity, EcSecA” value is reported as “non-competitive inhibitor”. Further, the “Decrease of CFU of S. aureus Mu50” value in the experiment with S. aureus Mu50 [2] turned out to be 2 log units. Moreover, the “Mode of inhibition, SecA-liposome channel activity, SaSecA” value at SaSecA1 (inhibition kinetics, Figure 4) was “non-competitive inhibitor”. Moreover, the pIC50 against EcSecA [3] is 5.70; against EcSecA [4], under 3.70. For the same compound, the “Fold more effective than vancomycin (MIC)” value in the experiment with S. aureus Mu50 [5] is recorded as 10 fold.

For `FC(F)(F)c1cc(-c2nnc(Sc3cc(Cl)nc(Sc4ccccc4)n3)[nH]2)cc(C(F)(F)F)c1` [Compound 12a, 4-((5-(3,5-Bis(trifluoromethyl)phenyl)-4H-1,2,4-triazol-3-yl)thio)-6-chloro-2-(phenylthio) Pyrimidine], the minimum inhibitory concentration (MIC) in the experiment with S. aureus K2361 (NorA++) stood at 1.8 µM (≈ 0.961 µg/mL); with S. aureus N315 it was 0.8 µM (≈ 0.427 µg/mL); in the experiment with S. aureus 6538 (setting [6]), 1.8 µM (≈ 0.961 µg/mL); in the experiment with S. aureus 6538 (setting [7]), 1.8 µM (≈ 0.961 µg/mL); with S. aureus K2068 (MepA++), 1.3 µM (≈ 0.694 µg/mL); in the experiment with E. coli NR698, 3.1 µM (≈ 1.66 µg/mL). The minimal inhibitory concentration (MIC) amounted to 0.8 µM (≈ 0.427 µg/mL) in the experiment on B. subtilis 168; 1 µM (≈ 0.534 µg/mL) in the experiment with S. aureus K2908 (MepA−); 1.6 µM (≈ 0.854 µg/mL) in the experiment on S. aureus K1758 (NorA−); 1.6 µM (≈ 0.854 µg/mL) in the experiment with S. aureus Mu3; 0.43 µg/mL in the experiment on S. aureus Mu50 [5] (setting [8]); 0.8 µM in the experiment with S. aureus Mu50 [5] (setting [9]). The pIC50 at EcSecA [1] is 5.89; against BaSecA1, 6.00; against SaSecA1, 6.00; on SpSecA it was 5.89; against EcSecAN68 it was 4.70; against BsSecA it was 5.64. Also, the pIC50 at EcSecA [3] is 5.32; against EcSecA [4], under 3.70. For the same compound, the “Fold more effective than vancomycin (MIC)” value with S. aureus Mu50 [5] is listed as 18 fold.
